Reference: ChEMBL document CHEMBL1177718, “Phosphoramidate ProTides of 2'-C-methylguanosine as highly potent inhibitors of hepatitis C virus. Study of their in vitro and in vivo properties” (J Med Chem, 2010)

Columns and labels:
[1] = Metabolic stability in dog intestine S9 fraction assessed as compound remaining at 10 uM after 60 mins by HPLC analysis in presence of NADP; format: ADME, tissue-based, Canis lupus familiaris; settings: read-out: Stability
Outline: (§1)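 Liver or intestinal S9 at final 1 mg/mL in 50 mM potassium phosphate, with or without NADPH-regenerating system (1.3 mM NADP, 3.3 mM glucose-6-phosphate, 0.4 U/mL G6PDH, 3.3 mM MgCl₂); 10 min preincubation at 37 °C; compound at final 10 μM; samples at start and 60 min quenched in cold acetonitrile, centrifuged, HPLC; % parent remaining.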

Hepatitis C virus = assay: Antiviral activity against HCV1b infected in human HuH7 cells assessed as inhibition of viral replication after 48 hrs by luciferase reporter gene assay; format: functional, organism-based, Hepacivirus hominis; settings: genotype 1b, Huh-7, 48 h
Outline: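 Huh7 cells carrying genotype 1b bicistronic subgenomic replicon, seeded 2 × 10⁴/well without G-418; compounds added 18-24 h later, 48 h exposure; 3× or 4× serial dilutions over 0.0001-10 μM in triplicate/quadruplicate; Renilla luciferase read-out versus untreated cells; EC₅₀ by four-parameter sigmoidal nonlinear regression; at least three independent assays.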

[2] = Metabolic stability in human liver S9 fraction assessed as compound remaining at 10 uM after 30 mins by HPLC analysis in absence of NADP; format: ADME, subcellular; settings: read-out: Stability
[3] = Metabolic stability in mouse plasma assessed as compound remaining at 1 ug/ml after 30 mins; format: ADME, cell-free; settings: read-out: Stability
[4] = Cytotoxicity against human HuH7 cells after 72 hrs by celltiter-glo assay; format: cell-based, Huh-7
Outline: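 Replicon 1b Huh7 cells seeded 2 × 10⁴/well; after 24 h, 11 serial 2× dilutions from 100 μM (three repeats each) with no-compound control; 72 h at 37 °C, CO₂, log-phase growth; viability by CellTiter-Glo luminescence; CC₅₀ = concentration giving 50% signal.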

[5] = Metabolic stability in dog liver S9 fraction assessed as compound remaining at 10 uM after 60 mins by HPLC analysis in presence of NADP; format: ADME, subcellular, Canis lupus familiaris; settings: read-out: Stability; outline: as §1
[6] = Metabolic stability in dog liver S9 fraction assessed as compound remaining at 10 uM after 60 mins by HPLC analysis in absence of NADP; format: ADME, subcellular, Canis lupus familiaris; settings: read-out: Stability; outline: as §1
[7] = Metabolic stability in human intestine S9 fraction assessed as compound remaining at 10 uM after 30 mins by HPLC analysis in absence of NADP; format: ADME, tissue-based; settings: read-out: Stability
[8] = Metabolic stability in human liver S9 fraction assessed as compound remaining at 10 uM after 30 mins by HPLC analysis in presence of NADP; format: ADME, subcellular; settings: read-out: Stability
[9] = Metabolic stability in dog intestine S9 fraction assessed as compound remaining at 10 uM after 60 mins by HPLC analysis in absence of NADP; format: ADME, tissue-based, Canis lupus familiaris; settings: read-out: Stability; outline: as §1
[10] = Metabolic stability in human intestine S9 fraction assessed as compound remaining at 10 uM after 30 mins by HPLC analysis in presence of NADP; format: ADME, tissue-based; settings: read-out: Stability
[11] = Metabolic stability in rat intestine S9 fraction assessed as compound remaining at 10 uM after 60 mins by HPLC analysis in presence of NADP; format: ADME, tissue-based; settings: read-out: Stability
Outline: (§2)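 Rat liver or intestinal S9 at 1 mg/mL final in 50 mM potassium phosphate, with or without NADPH-regenerating system (final 1.3 mM NADP, 3.3 mM glucose-6-phosphate, 0.4 U/mL G6P dehydrogenase, 3.3 mM MgCl2). Preincubated 10 min at 37 °C with shaking, started with compound at 10 μM final. Samples taken at 0 and 60 min, quenched in cold acetonitrile, centrifuged, and parent disappearance measured by HPLC.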

[12] = Metabolic stability in cynomolgus monkey liver S9 fraction assessed as compound remaining at 10 uM after 60 mins by HPLC analysis in absence of NADP; format: ADME, subcellular, Macaca fascicularis; settings: read-out: Stability; outline: as §1
[13] = Metabolic stability in rat liver S9 fraction assessed as compound remaining at 10 uM after 60 mins by HPLC analysis in presence of NADP; format: ADME, subcellular; settings: read-out: Stability; outline: as §2
[14] = Metabolic stability in rat liver S9 fraction assessed as compound remaining at 10 uM after 60 mins by HPLC analysis in absence of NADP; format: ADME, subcellular; settings: read-out: Stability; outline: as §2
[15] = Metabolic stability in human liver S9 fraction assessed as compound remaining at 10 uM after 60 mins by HPLC analysis in absence of NADP; format: ADME, subcellular; settings: read-out: Stability; outline: as §1
[16] = Metabolic stability in human intestine S9 fraction assessed as compound remaining at 10 uM after 60 mins by HPLC analysis in absence of NADP; format: ADME, tissue-based; settings: read-out: Stability; outline: as §1
[17] = Metabolic stability in human liver S9 fraction assessed as compound remaining at 10 uM after 60 mins by HPLC analysis in presence of NADP; format: ADME, subcellular; settings: read-out: Stability; outline: as §1
[18] = Metabolic stability in cynomolgus monkey liver S9 fraction assessed as compound remaining at 10 uM after 60 mins by HPLC analysis in presence of NADP; format: ADME, subcellular, Macaca fascicularis; settings: read-out: Stability; outline: as §1
[19] = Metabolic stability in human intestine S9 fraction assessed as compound remaining at 10 uM after 60 mins by HPLC analysis in presence of NADP; format: ADME, tissue-based; settings: read-out: Stability; outline: as §1
[20] = Metabolic stability in cynomolgus monkey intestine S9 fraction assessed as compound remaining at 10 uM after 60 mins by HPLC analysis in absence of NADP; format: ADME, tissue-based, Macaca fascicularis; settings: read-out: Stability; outline: as §1
[21] = Metabolic stability in rat intestine S9 fraction assessed as compound remaining at 10 uM after 60 mins by HPLC analysis in absence of NADP; format: ADME, tissue-based; settings: read-out: Stability; outline: as §2
[22] = Metabolic stability in mouse plasma assessed as compound remaining at 1 ug/ml after 4 hrs; format: ADME, cell-free; settings: read-out: Stability
[23] = Metabolic stability in cynomolgus monkey intestine S9 fraction assessed as compound remaining at 10 uM after 60 mins by HPLC analysis in presence of NADP; format: ADME, tissue-based, Macaca fascicularis; settings: read-out: Stability; outline: as §1
[24] = Cmax in ICR mouse plasma at 50 mg/kg, po by LC-MS/MS analysis; format: ADME, organism-based; parameters: dose 50 mg/kg, route oral
[25] = Metabolic stability in dog plasma assessed as compound remaining at 1 ug/ml after 30 mins; format: ADME, cell-free, Canis lupus familiaris; settings: read-out: Stability
Outline: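 Duplicate incubations; compound at final 1 μg/mL in plasma preincubated and kept at […]; samples taken at 30 or 240 min, quenched with ice-cold acetonitrile, centrifuged, supernatant diluted with water; parent quantified by LC-MS/MS (Polar-RP column, formic acid water/acetonitrile gradient, positive ion mode); % remaining reported.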

Liver [26] = assay: Dose normalized AUC in ICR mouse liver at 50 mg/kg, po by LC-MS/MS analysis; format: ADME, organism-based; parameters: dose 50 mg/kg, route oral; settings: in vivo
Liver [27] = assay: AUC (0 to 24 hrs) in ICR mouse liver at 50 mg/kg, po by LC-MS/MS analysis; format: ADME, organism-based; parameters: time < 24 hr, dose 50 mg/kg, route oral; settings: in vivo
Homo sapiens = organism: Homo sapiens; assay: Metabolic stability in human plasma assessed as compound remaining at 1 ug/ml after 30 mins
Liver [28] = assay: AUC (0 to 6 hrs) in ICR mouse liver at 50 mg/kg, po by LC-MS/MS analysis; format: ADME, organism-based; parameters: time < 6 hr, dose 50 mg/kg, route oral; settings: in vivo
Plasma = assay: Dose normalized AUC in ICR mouse plasma at 50 mg/kg, po by LC-MS/MS analysis; format: ADME, organism-based; parameters: dose 50 mg/kg, route oral; settings: in vivo

SMILES | remaining at 1 h, 10 µM [1] | EC50 (Hepatitis C virus) | remaining at 0.5 h, 1 ug/ml [3] | remaining at 1 h, 10 µM [5] | remaining at 1 h, 10 µM [6] | remaining at 1 h, 10 µM [9] | Cmax [24] | remaining at 0.5 h, 1 ug/ml [25] | AUC (Liver [26]) | remaining at 0.5 h, 1 ug/ml (Homo sapiens) | AUC (Liver [28]) | AUC (Plasma) | CC50 at 72 h [4] | also measured
CC(C)[C@H](NP(=O)(OC[C@H]1O[C@@H](n2cnc3c(=O)[nH]c(N)nc32)[C@](C)(O)[C@@H]1O)Oc1cccc2ccccc12)C(=O)OC1CCCCC1 (stereo partly drawn) |  | 1000 nM | 95% |  |  |  | 185 ng/mL | 95% | 77 ng·h/g | 97% | 815 ng·h/g | 33 ng·h/mL | > 100000 nM | AUC (Liver [27]): 3860 ng·h/g
CC(C)[C@H](NP(=O)(OC[C@H]1O[C@@H](n2cnc3c(=O)[nH]c(N)nc32)[C@](C)(O)[C@@H]1O)Oc1cccc2ccccc12)C(=O)OCc1ccccc1Cl (stereo partly drawn) |  | 430 nM | 69% |  |  |  | 518 ng/mL | 100% | 18 ng·h/g | 77% | 880 ng·h/g | 49 ng·h/mL | > 100000 nM | 
CC(C)[C@H](NP(=O)(OC[C@H]1O[C@@H](n2cnc3c(=O)[nH]c(N)nc32)[C@](C)(O)[C@@H]1O)Oc1cccc2ccccc12)C(=O)OCc1ccc(Cl)cc1 (stereo partly drawn) |  | 620 nM | 94% |  |  |  | 339 ng/mL | 89% | 18 ng·h/g | 95% | 920 ng·h/g | 88 ng·h/mL |  | 

Continued, in another order:

remaining at 1 h, 10 µM [1] | EC50 (Hepatitis C virus) | remaining at 0.5 h, 1 ug/ml [3] | remaining at 1 h, 10 µM [5] | remaining at 1 h, 10 µM [6] | remaining at 1 h, 10 µM [9] | Cmax [24] | remaining at 0.5 h, 1 ug/ml [25] | AUC (Liver [26]) | remaining at 0.5 h, 1 ug/ml (Homo sapiens) | AUC (Liver [28]) | AUC (Plasma) | SMILES | CC50 at 72 h [4] | also measured
12% | 120 nM | 2% | 14% | 48% | 33% |  |  |  |  |  |  | CC(C)C[C@H](NP(=O)(OC[C@H]1O[C@@H](n2cnc3c(=O)[nH]c(N)nc32)[C@](C)(O)[C@@H]1O)Oc1cccc2ccccc12)C(=O)OCc1ccccc1 (stereo partly drawn) | > 50000 nM | remaining at 0.5 h, 10 µM [2]: 44%; remaining at 0.5 h, 10 µM [7]: 28%; remaining at 0.5 h, 10 µM [8]: 0%; remaining at 0.5 h, 10 µM [10]: 8%
87% | 900 nM | 100% | 64% | 84% | 96% |  |  |  |  |  |  | CC[C@H](C)[C@H](NP(=O)(OC[C@H]1O[C@@H](n2cnc3c(=O)[nH]c(N)nc32)[C@](C)(O)[C@@H]1O)Oc1cccc2ccccc12)C(=O)OCc1ccccc1 (stereo partly drawn) | > 50000 nM | remaining at 1 h, 10 µM [11]: 71%; remaining at 1 h, 10 µM [12]: 89%; remaining at 1 h, 10 µM [13]: 37%; remaining at 1 h, 10 µM [14]: 78%; remaining at 1 h, 10 µM [15]: 83%; remaining at 1 h, 10 µM [16]: 74%; remaining at 1 h, 10 µM [17]: 29%; remaining at 1 h, 10 µM [18]: 0%; remaining at 1 h, 10 µM [19]: 52%; remaining at 1 h, 10 µM [20]: 95%; remaining at 1 h, 10 µM [21]: 70%; remaining at 4 h, 1 ug/ml [22]: 95%; remaining at 1 h, 10 µM [23]: 29%
